According to the RNAGym collection of RNA variant scans (doi:10.1126/science.aae0568):
This sample holds only a part of the variants without activity.

B1: tRNA (parent)
chain: GUUCCGUUGGCGUAAUGGUAACGCGUCUCCCUCCUAAGGAGAAGACUGCGGGUUCGAGUCCCGUACGGAACG

Variants of: B1
Test: yeast fitness relative to wild type (ratio to wild type); higher = fitter; tRNA-Arg(CCU), competitive growth, 37 C, YPD
Method in brief: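 Start and end populations of a pooled competition were compared by 100-nucleotide paired-end sequencing of gene amplicons. The Saccharomyces cerevisiae strains carried tRNA-Arg(CCU) gene variants at the native genomic locus, synthesised with a 3% per-site mutation rate at 69 sites, and competed in YPD at 37°C for 24 hours in six parallel replicates. Darwinian fitness relative to wild type was based on the change in genotype frequencies. Genotypes required ≥ 100 starting reads, and estimates < 0.5 were set to 0.5.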
In the case of U26A C31A A45U, the yeast fitness is reported as 0.563.
C5G C11U A42U G68A showed a yeast fitness of no more than 0.5.
Variant C11U C27G A43C A57U has a yeast fitness of 0.696.
In the case of U16G A57G C62G C66U, the yeast fitness is reported as 0.517.
For C5U G38C, the yeast fitness was 0.719.
U28A C30U showed a yeast fitness of 0.667.
For G6C C24U C49U G56C, the yeast fitness was 0.52.
A21G C27G C60G A70C showed a yeast fitness of no more than 0.5.
For C11A G51A C66G, the yeast fitness was no more than 0.5.
Variant C34U A45U C62A has a yeast fitness of no more than 0.5.
C30A U54C G63A gave a yeast fitness of 0.601.
A14U U16G U19A A42G G52A gave a yeast fitness of no more than 0.5.
In the case of U19A C49G G56U, the yeast fitness is reported as 0.558.
With C27U G41A the yeast fitness was 0.939.
With U8G C24G U47C C61G the yeast fitness was no more than 0.5.
For C5U C31G C49U C61G, the yeast fitness was no more than 0.5.
Work on C22A G39C A43U U53C U54A yielded a yeast fitness of no more than 0.5.
In the case of C22G U32C U54A A65G, the yeast fitness is reported as no more than 0.5.
In the case of C5A U16C A21C C33U A40G U54G C62G, the yeast fitness is reported as 0.577.
Variant A14G A43G C60U C62U A70C has a yeast fitness of no more than 0.5.
For U7G C11A C22G C30G, the yeast fitness was no more than 0.5.
With A15C C24A U53C the yeast fitness was no more than 0.5.
A15C G48A U64G gave a yeast fitness of 0.593.
Work on U26A C27A U54C yielded a yeast fitness of no more than 0.5.
Work on G10A C27U G56A C60U yielded a yeast fitness of 0.556.
Work on G12A G39C U47A yielded a yeast fitness of no more than 0.5.
U16A U32A A40C U53A showed a yeast fitness of 0.551.
In the case of U8A A14G C49G, the yeast fitness is reported as 0.538.
In the case of U3C U26C, the yeast fitness is reported as 0.886.
C4U C24G U26A U28G A65U gave a yeast fitness of no more than 0.5.
Variant C27A G39C C55G A70C has a yeast fitness of no more than 0.5.
Work on U26A U28A C31U G56A C66G yielded a yeast fitness of no more than 0.5.
For G10A G17C C30G C33G C61A A65U, the yeast fitness was no more than 0.5.
For C29U A36U C49U, the yeast fitness was no more than 0.5.
U13C A20C showed a yeast fitness of 0.903.
Work on G18A U26G A42U A65G C66G G68A yielded a yeast fitness of no more than 0.5.
For U3A C4U C33G C34G U54A, the yeast fitness was no more than 0.5.
Work on U7A G12C A20G C34U C49G yielded a yeast fitness of no more than 0.5.
C4A A14G A36U A57U showed a yeast fitness of 0.953.
Variant C31A U59A A70C has a yeast fitness of no more than 0.5.
With G6A G52C A65U G67C the yeast fitness was no more than 0.5.
With U16G A65U A70U the yeast fitness was 0.64.
For C11U A36U G39A, the yeast fitness was no more than 0.5.
Variant C22G C33G has a yeast fitness of 0.685.
U59C A70G showed a yeast fitness of 1.01.
C49A G56A A57U showed a yeast fitness of no more than 0.5.
C4U A14G A21G C49U showed a yeast fitness of 0.677.
In the case of C11A U19G A36G C49A G68C, the yeast fitness is reported as no more than 0.5.
U3G U28C C62U showed a yeast fitness of 0.638.
Work on A14U G23U G68C yielded a yeast fitness of 0.514.
Variant C5U C22G C29A has a yeast fitness of 0.585.
For G25C U28C A69U, the yeast fitness was 0.532.
Work on G10C G44U yielded a yeast fitness of 0.587.
With G50A G51C A65C the yeast fitness was no more than 0.5.
For A42C U54A, the yeast fitness was 0.567.
Variant A20G C27A A40G A45C has a yeast fitness of no more than 0.5.
In the case of U26C A36G A69C, the yeast fitness is reported as 0.736.
U3C U16A gave a yeast fitness of 0.936.
For G25A A42U A57G, the yeast fitness was no more than 0.5.
Work on U47A A65G yielded a yeast fitness of 0.937.
For U16A A21G C22U G48C G63C, the yeast fitness was no more than 0.5.
With C11U C24G C33A A40C C66U the yeast fitness was 0.743.
Work on C24A C29G A45G yielded a yeast fitness of no more than 0.5.
For G6C C11U A21C, the yeast fitness was 0.671.
A43G C66U gave a yeast fitness of 0.887.
A14C C24A A37G C60U gave a yeast fitness of no more than 0.5.
Variant A14G A21G has a yeast fitness of 0.989.
U3C G50A gave a yeast fitness of 0.961.
Work on G10C C24U C29A A45U C46G U47A G50A yielded a yeast fitness of 0.702.
For G10A C22G G25C, the yeast fitness was no more than 0.5.
Variant G48A A65U has a yeast fitness of 1.02.
Work on C5U A21C G44C yielded a yeast fitness of 0.529.
In the case of U3C A37U G51A C62U, the yeast fitness is reported as no more than 0.5.
Work on U3A C5A U8G G10A C31U U47C yielded a yeast fitness of 0.632.
Work on U8G G10C yielded a yeast fitness of no more than 0.5.
Work on G50A G58C yielded a yeast fitness of 1.01.
With G12C A20C G48A the yeast fitness was 0.749.
Work on A45C G56C yielded a yeast fitness of 0.64.
Work on U16G G38C yielded a yeast fitness of 0.653.
With U3C C5G G9A C11G C66U the yeast fitness was no more than 0.5.
For U3C C4G C66G, the yeast fitness was no more than 0.5.
Work on C34A U47C G51A yielded a yeast fitness of 0.53.
In the case of U28C A40C G56C A65G, the yeast fitness is reported as no more than 0.5.
A40U A42C C62U G68A gave a yeast fitness of no more than 0.5.
With G58C C61A A69U the yeast fitness was 0.55.
Variant G6C C31G C33G U47C G51A C66U has a yeast fitness of no more than 0.5.
With U8C U26G C30U A40G the yeast fitness was no more than 0.5.
C24U C31U A40C A57C C61A G67A showed a yeast fitness of no more than 0.5.
For C55U C62G, the yeast fitness was 0.739.
In the case of C24U U28C G48A C61G, the yeast fitness is reported as no more than 0.5.
Variant A43U G50C A65C has a yeast fitness of 0.556.
G10C A36C U47A G48C U54G A65C gave a yeast fitness of no more than 0.5.
C11A A21C C31A C55U G68C showed a yeast fitness of no more than 0.5.
With U3G U19A G51A C66G the yeast fitness was no more than 0.5.
For U19A G56A, the yeast fitness was 1.
A14C U19G U59C A69G showed a yeast fitness of no more than 0.5.
With U2G C31G A57U A65G the yeast fitness was no more than 0.5.
In the case of U2G C11G A20U C24G C60G G68C, the yeast fitness is reported as 0.518.
Work on A20U U59G yielded a yeast fitness of 0.728.
With C24A A70U the yeast fitness was 0.596.
In the case of A15G C24G C49U, the yeast fitness is reported as 0.541.
A43U G44A C46A gave a yeast fitness of 0.654.
With C4U C27U U54A the yeast fitness was no more than 0.5.
G10A A21C A40G U59C gave a yeast fitness of no more than 0.5.
Work on C4G G25C yielded a yeast fitness of 0.982.
With C4G A36G the yeast fitness was 0.939.
C24U A65C showed a yeast fitness of 0.739.
For A21C C33G C34G U54A, the yeast fitness was no more than 0.5.
Variant C4G A14C G50C G56C has a yeast fitness of no more than 0.5.
Work on C5A U26A G56A A65G yielded a yeast fitness of 0.565.
With G6A G17A U32C the yeast fitness was no more than 0.5.
With U19C A21G U26G C49U the yeast fitness was 0.745.
For A21G G23A C27U C66U, the yeast fitness was 0.533.
With G6A U54G the yeast fitness was 0.611.
Work on C11G A15G C24G C46G G67A yielded a yeast fitness of no more than 0.5.
Variant U7G A21C G44C A69U has a yeast fitness of no more than 0.5.
Variant C4U U19A C30G A36C U47C has a yeast fitness of no more than 0.5.
For C30G A42U A45G A69U, the yeast fitness was no more than 0.5.
In the case of C4U A36G G39A, the yeast fitness is reported as 0.679.
In the case of G12C A43G, the yeast fitness is reported as 0.694.
Variant C5U U16G C34A U53C C60U has a yeast fitness of no more than 0.5.
G6A A36U A45U gave a yeast fitness of no more than 0.5.
For U16A G52A A57C, the yeast fitness was 0.571.
In the case of C5G C11A A40C U59C, the yeast fitness is reported as no more than 0.5.
Variant C27G A69U has a yeast fitness of 0.738.
Variant A21C C33U C61A A70C has a yeast fitness of 0.578.
C24U A42U C46A C55U C61G A69C gave a yeast fitness of no more than 0.5.
Variant C5G A15U A69U has a yeast fitness of 0.698.
Work on G12A G52A U59A A69C A70C yielded a yeast fitness of no more than 0.5.
U32A A36U A70G gave a yeast fitness of no more than 0.5.
Work on G41A C49A C62U G68C yielded a yeast fitness of no more than 0.5.
With A15G C30A G48C the yeast fitness was no more than 0.5.
U8C G12A A65G showed a yeast fitness of 0.615.
With U16A C24G C60A C61G the yeast fitness was no more than 0.5.
Variant C11A C27U C33U U35C has a yeast fitness of 0.634.
G23C A70U showed a yeast fitness of 0.717.
U3C C4U C27U C30A G41C C49A C55G C61A gave a yeast fitness of no more than 0.5.
C4A G17A G51C showed a yeast fitness of no more than 0.5.
In the case of C11G G48A C49G, the yeast fitness is reported as 0.587.
C5A A14U U53A U59G showed a yeast fitness of 0.597.
U13C A21C C31U showed a yeast fitness of no more than 0.5.
Work on A45C C55U yielded a yeast fitness of 0.692.
For U2G G25U C49U A65G, the yeast fitness was 0.64.
U3A C11U U13A G17C G18C A36C gave a yeast fitness of no more than 0.5.
With C5A U16G A20G C29G the yeast fitness was 0.601.
U13C C29U C55U gave a yeast fitness of no more than 0.5.
With A21G C49G U59C the yeast fitness was 0.583.
For C4A C5U U8C, the yeast fitness was no more than 0.5.
Variant A15G A20C C34U U59G has a yeast fitness of 0.705.
With C22A U35A G58A the yeast fitness was no more than 0.5.
U3A C24U C31G A37G gave a yeast fitness of no more than 0.5.
In the case of C11G A21U G68C, the yeast fitness is reported as no more than 0.5.
For C46U G51C U64A, the yeast fitness was no more than 0.5.
Variant U19A C30A has a yeast fitness of 0.812.
C31G C34G A42C C66G showed a yeast fitness of no more than 0.5.
Variant A36C G39A A57U has a yeast fitness of no more than 0.5.
Variant C4G U8C C22G A42C has a yeast fitness of no more than 0.5.
With U16G C24U C49G C55G the yeast fitness was no more than 0.5.
In the case of C4G C5G C31A U35C C46A G67A, the yeast fitness is reported as no more than 0.5.
Work on U26C C30G A45U U53A C62U G68C yielded a yeast fitness of no more than 0.5.
A15U U59C gave a yeast fitness of 0.788.
U3A A36C G51C gave a yeast fitness of 0.534.
In the case of C5U U32A C66U, the yeast fitness is reported as 0.578.
Variant C11A A45G has a yeast fitness of 0.603.
In the case of G25C A37U, the yeast fitness is reported as 0.56.
For C27U C30U C34G A37C A69C, the yeast fitness was no more than 0.5.
C4A G23C C24U A65G gave a yeast fitness of 0.556.
